Compound activity (PubChem BioAssay)
GalR3 antag = antagonists of human GalR3 | hit rate 0.44% among 360,000 | inhibition, % at 3 µM | HEK293 GalR3-CNG cAMP membrane potential fluorescence; galR3 body fused to GalR1 C-terminus | AID 651719;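 active = inhibition above the screen-wide average plus 3 SD, cut at about 13% in these data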;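 also: forskolin and galanin both at EC90 stimulate the cells; cAMP rise reported by CNG channel membrane potential dye signal; 0% = forskolin plus galanin with DMSO and 100% = forskolin alone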
Target sequence (O60755 1-299 limits assumed): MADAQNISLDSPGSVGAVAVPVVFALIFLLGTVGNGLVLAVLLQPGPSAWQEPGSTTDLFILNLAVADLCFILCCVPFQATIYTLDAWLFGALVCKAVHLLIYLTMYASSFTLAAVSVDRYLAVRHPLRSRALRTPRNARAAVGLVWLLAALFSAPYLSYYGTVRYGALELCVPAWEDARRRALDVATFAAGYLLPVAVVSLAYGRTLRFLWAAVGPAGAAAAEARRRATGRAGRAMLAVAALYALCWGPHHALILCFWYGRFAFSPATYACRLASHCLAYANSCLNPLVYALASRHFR
NR2E3 ag-1 = NR2E3 (human) agonism | AID 2300 | GST-NR2E3/biotin-RetCOR TR-FRET, 1536-well | inhibition of corepressor binding, % at 4.78 µM | hit rate 0.12% among 320,000;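 active = percent inhibition above the cutoff of mean plus 3 SD of all tested compounds, set per screening campaign, cut at about 20% in these data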;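 also: 0% = DMSO wells and 100% = biotin wells as full block of FRET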
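Assay system: NR2E3–RetCOR corepressor complex. Quantity: 1.35 nM GST-NR2E3. Buffer or medium: pH 7.5 Tris-based buffer. Reagent: biotinylated RetCOR corepressor at 7 nM final. Schedule: 5 h at 4 °C. Detection: TR-FRET, emission read at 617 and 671 nm. Replicates: one well per compound, singlicate testing.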
COUP-TFII inh = blocks human COUP-TFII nuclear receptor; P24468; HEK293T NGFI-A luciferase reporter, luminescence; inhibition, % at 8.6 µM; hit rate 0.7% among 370,000; AID 686940;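 active = inhibition above a per-plate cutoff, mean inhibition of test wells between control levels plus 3 SD, cut at about 38% in these data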;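 also: cells cotransfected with COUP-TFII expression vector driving the NGFI-A reporter; 0% = median of COUP-TF2 test wells and 100% = reporter-only cells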
NR2E3 ag-2 = human photoreceptor-specific nuclear receptor agonism; Q9Y5X4; CHO-S Gal4-NCOR/VP16-NR2E3 two-hybrid, luciferase; inhibition of corepressor binding, % at 3.98 µM; hit rate 0.35% among 360,000; AID 602229;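 active = inhibition above the mean of all tested compounds plus 3 SD, cut at about 70% in these data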;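 also: 0% = DMSO with NR2E3 transfected cells and 100% = cells lacking NR2E3 construct; higher means lower luciferase signal from less NR2E3 corepressor binding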
SMARCA2 activ = SMARCA2 function activation, primary screen | MG213 cells, MMTV-luciferase reporter, dexamethasone, overnight | activation, % at 9.1 µM | hit rate 1% among 370,000; in the data active = activation above about 7.8%;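 also: 0% = vehicle wells and 100% = reference activator wells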
Numbers without * were called inactive; nt = not tested or not shown. The list is not random: actives were taken first. Their share in the collection is about 2.2%.

SMILES | GalR3 antag | NR2E3 ag-1 | COUP-TFII inh | NR2E3 ag-2 | SMARCA2 activ
Cc1onc(-c2ccccc2Cl)c1C(=O)NC(=S)NCCc1ccccc1 | -1 | 1 | 6 | 17 | 8.6*
CC1(C)C(/C=C/C=C/C=C/C=C2\N(CCCCS(=O)(=O)O)c3ccc4ccccc4c3C2(C)C)=[N+](CCCCS(=O)(=O)[O-])c2ccc3ccccc3c21 | nt | 27* | nt | -27 | nt
CN1C=C/C(=C\c2cc[n+](C)c3ccccc23)c2ccccc21 | -3 | nt | 46* | -9 | -9
CCOC(=O)c1c(C=O)c(C)n(Cc2ccc(Cl)cc2)c1C | -7 | -1 | 3 | -2 | -3
CC(C)CCN(C)C1CCN(C(=O)Nc2ccccc2)CC1 | nt | nt | -12 | nt | 7.8*
COc1ccc([C@@H]2CC(=O)[C@@H]3CN(S(=O)(=O)c4ccc(Cl)cc4)[C@H](c4ccc(C)cc4)C[C@@H]3N2S(=O)(=O)c2ccccc2)cc1 | 2 | nt | 24 | 3 | -5
N#Cc1c(NC(=O)c2ccccc2Cl)n(Cc2ccccc2)c2nc3ccccc3nc12 | -2 | 3 | 25 | 87* | -4
COc1ccc(C(C)=O)cc1Cn1c(C)c(C(=O)NCc2cccc(Cl)c2)sc1=O | 2 | nt | 26 | 27 | -2
N#CC1=C(N)SC(N)=C(C#N)C1c1cccc(O)c1 | 60* | 6 | 7 | -12 | 4
C[C@H]1C2CC(OC(=O)Nc3cccc(F)c3)C(C2)[C@H]2CCCCN21 (some centres undefined) | nt | nt | 0 | nt | -1
CCCCOCCCNC(=O)C[C@H]1C(=O)N(Cc2ccc(OC)cc2)C2=CCCCC[C@@]21C(=O)OC | nt | nt | -7 | nt | -2
CCCCCCCCN1C(=O)[C@@H](CC(=O)NCC23CC4CC(CC(C4)C2)C3)C[C@@]2(C(=O)OC)C1=C[C@H](C1CCCC1)O[C@@H]2C | -7 | nt | -8 | nt | -5
CCOC(=O)c1ccc(NC(=O)C2CC3CCC2C3)cc1 (centres undefined) | 0 | 3 | -28 | -96 | 7.9*
CCOc1ccc(C(=O)CSCCC(=O)O)cc1 | -1 | 5 | 56* | 23 | -9
NC(=NCCCCCCN=C(N)/N=C(\N)Nc1ccc(Cl)cc1)/N=C(\N)Nc1ccc(Cl)cc1 | -3 | -4 | 12 | 2 | -3
CC(CCC(C)C(C)(C)C)[C@@H]1CC[C@H]2C3C[C@H](OS(O)(=S)=S)[C@H]4C[C@H](OS(O)(=S)=S)[C@@H](OS(O)(=S)=S)C[C@]4(C)[C@H]3CC[C@]12C (some centres undefined) (tested in a mixture with another compound) | nt | nt | nt | 75* | nt
COC(=O)c1cc2c(c3c4ccccc4n(S(=O)(=O)c4ccc(C)cc4)c13)C(=O)N(C)C2 | -6 | nt | 0 | nt | 7.9*
Cc1ccccc1C(=O)N[C@H](C(=O)N1CCC[C@H]1C(=O)NCCc1ccccc1Cl)c1ccccc1 | -7 | nt | 16 | nt | -2
COc1c(O)cc2c(c1O)[C@@H]1O[C@H](CO)[C@@H](O)[C@H](O)C1OC2=O (some centres undefined) | 13* | -1 | 0 | -12 | 0
O=c1c2c(C(F)(F)F)cc(C(F)(F)F)nc2[nH]n1-c1ccccc1 | -5 | 0 | 10 | -24 | -2
COc1cccc(C(=O)NN/C(C)=C/C(=O)C(F)(F)C(F)(F)C(F)(F)F)c1 | -10 | 0 | -31 | -40 | 9.5*
CN1CCN(C(=O)CCN2C(=O)/C(=C/c3ccccc3Cl)SC2=S)CC1 | -1 | 1 | 2 | -4 | 7.9*
Cc1ccccc1Cn1ccc(NC(=O)c2onc(C)c2Cl)n1 | 2 | 9 | -17 | -45 | 7.8*
CC(=O)Nc1sc2c(c1-c1nc3ccccc3s1)CCN(C)C2 | nt | nt | -99 | nt | nt
O=C1/C(=C/c2cccnc2)CC/C1=C\c1cccnc1 | -4 | 4 | -3 | -6 | -5
SMILES | GalR3 antag | NR2E3 ag-1 | COUP-TFII inh | NR2E3 ag-2 | SMARCA2 activ
Cc1ccc(COn2c(-c3ccc(Cl)cc3)nc3ccc([N+](=O)[O-])cc32)cc1 | -7 | -1 | -54 | -96 | 8.2*
c1ccc2c(c1)CCN(c1nc3cc4c(cc3s1)OCCO4)C2 | -1 | -4 | 61* | 35 | -7
CCOC(=O)c1[nH]c2c(c1C)C(=O)CC(c1ccc(F)cc1)C2 (centres undefined) | 1 | 2 | 0 | -26 | -2
CCOc1ccc2nc(N3C(=O)C(O)=C(C(=O)c4ccco4)C3c3ccco3)sc2c1 (centres undefined) | -3 | 13 | -7 | -41 | 7.9*
Cc1sccc1C1C(C#N)=C(N)SC(N)=C1C#N | nt | 36* | nt | nt | nt
Cn1nc(C(=O)Nc2nc3ccccc3[nH]2)c2ccccc2c1=O | -9 | 1 | -37 | -67 | 16*
CC(=Nc1cccc(C)c1)c1sc2ccccc2c1O | -8 | 0 | -72 | -112 | 7.9*
COc1ccc(CCNC(=O)c2cnn(-c3ccccc3)c2N)cc1OC | nt | nt | -1 | nt | 0
CCCCCc1ccc(S(=O)(=O)NCCc2ccncc2)cc1 | -10 | 2 | 7 | 88* | -5
Cc1nc(NC(=O)c2ccco2)sc1C(=O)O | -5 | 2 | 7 | -6 | 2
O=Cc1ccc(OCc2ccccn2)cc1 | -1 | 0 | -20 | -35 | 1
CN(CC(=O)NCCc1ccc(F)cc1)Cc1cccs1 | 0 | 0 | -11 | 3 | 7.8*
O=C(CCn1nnc(-c2cccs2)n1)NCc1cccs1 | nt | nt | -4 | nt | -1
O=C(NCCC1=CCCCC1)C1CCCN(S(=O)(=O)c2cccnc2)C1 (centres undefined) | 1 | 2 | 4 | -5 | 1
COc1cc(/C=N/NC(N)=O)c(Br)cc1OCC(=O)Nc1ccccc1C | -3 | -1 | 3 | -14 | 0
CN(C)C(CNS(=O)(=O)c1cc([N+](=O)[O-])ccc1Cl)c1ccco1 (centres undefined) | 3 | nt | -2 | 8 | 7.8*
CCCCNC(=O)C[C@H]1C(=O)N(CCCOC)C2=CCCCC[C@]21C(=O)OC | nt | nt | -8 | nt | -1
COCCNC(=O)/C(C#N)=C/c1ccc(O)c([N+](=O)[O-])c1 | -7 | -5 | 16 | -2 | -3
COC(=O)C1CN(Cc2cn(Cc3ccc(OC)cc3)nn2)CCS(=O)(=O)N1Cc1ccccc1 (centres undefined) | nt | nt | 6 | nt | 0
COC(=O)[C@]12C[C@H](CC(=O)N3CCCCC3)C(=O)N(Cc3ccccc3)C1=C[C@H](COCc1ccccc1)O[C@@H]2C | nt | nt | 15 | nt | 2
O=C(CSc1nnc(-c2cccnc2)n1Cc1ccco1)Nc1cc(Cl)ccc1F | nt | nt | -9 | nt | 0
CCOc1ccccc1NC(=O)CSc1nnc2c(CC)c(C)nc(N)n12 | -6 | 0 | 5 | -16 | 7.9*
Cc1nn(-c2ccccc2)c(Cl)c1/C=N/Nc1nc2ccccc2[nH]1 | -8 | 1 | -54 | -148 | 7.9*
O=C(Nc1ccccc1)N1CCC(c2ccccc2)C1 (centres undefined) | -3 | 2 | -21 | -125 | 7.8*
COc1ccc(N2CCN(C(=O)CSc3nnc(-c4cccnc4)n3-c3ccc(F)cc3)CC2)cc1 | -4 | 2 | -4 | -8 | 7.9*
